As usually defined, the IC50 is the point on the concentration scale where inhibition reaches its midpoint.

Test [1] concerns the target T1, Angiotensin-converting enzyme (Oryctolagus cuniculus, UniProt P12822).
T1 sequence (P12822 whole entry): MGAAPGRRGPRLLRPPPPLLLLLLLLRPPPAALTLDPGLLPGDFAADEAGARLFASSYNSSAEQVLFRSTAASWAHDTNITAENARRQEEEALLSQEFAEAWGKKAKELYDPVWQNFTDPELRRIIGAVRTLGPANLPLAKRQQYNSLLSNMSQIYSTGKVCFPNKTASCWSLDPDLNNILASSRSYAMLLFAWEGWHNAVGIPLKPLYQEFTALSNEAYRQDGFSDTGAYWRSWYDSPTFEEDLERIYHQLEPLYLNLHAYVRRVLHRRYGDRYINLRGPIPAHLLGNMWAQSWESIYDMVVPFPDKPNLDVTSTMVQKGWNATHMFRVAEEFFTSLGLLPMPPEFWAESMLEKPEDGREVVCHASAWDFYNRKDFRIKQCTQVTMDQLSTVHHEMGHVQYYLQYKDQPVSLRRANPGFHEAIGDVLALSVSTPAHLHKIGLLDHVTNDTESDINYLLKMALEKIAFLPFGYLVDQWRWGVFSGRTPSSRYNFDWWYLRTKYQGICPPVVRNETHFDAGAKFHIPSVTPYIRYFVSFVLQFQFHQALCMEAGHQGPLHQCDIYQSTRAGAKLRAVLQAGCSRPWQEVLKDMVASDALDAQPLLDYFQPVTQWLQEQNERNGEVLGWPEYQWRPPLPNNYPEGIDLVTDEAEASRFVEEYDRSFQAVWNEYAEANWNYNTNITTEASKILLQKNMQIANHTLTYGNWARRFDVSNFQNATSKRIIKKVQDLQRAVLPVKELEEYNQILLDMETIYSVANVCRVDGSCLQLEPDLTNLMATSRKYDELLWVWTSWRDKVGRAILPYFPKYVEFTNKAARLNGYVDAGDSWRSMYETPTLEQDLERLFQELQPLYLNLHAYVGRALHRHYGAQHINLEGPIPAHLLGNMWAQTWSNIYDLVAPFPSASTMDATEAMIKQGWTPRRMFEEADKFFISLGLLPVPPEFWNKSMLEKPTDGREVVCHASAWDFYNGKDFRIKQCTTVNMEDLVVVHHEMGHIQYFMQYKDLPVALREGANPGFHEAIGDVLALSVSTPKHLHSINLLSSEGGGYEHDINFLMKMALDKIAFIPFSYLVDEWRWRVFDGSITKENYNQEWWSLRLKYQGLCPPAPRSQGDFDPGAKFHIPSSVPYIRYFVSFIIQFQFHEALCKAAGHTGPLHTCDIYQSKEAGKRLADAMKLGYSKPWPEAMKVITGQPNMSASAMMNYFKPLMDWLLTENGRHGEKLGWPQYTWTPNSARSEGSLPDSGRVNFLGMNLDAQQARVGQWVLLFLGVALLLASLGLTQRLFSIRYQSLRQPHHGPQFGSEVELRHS
Nature of the test: Tested for inhibition of Angiotensin I converting enzyme from rabbit. The gist of the method: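 Inhibition measured at 37 °C with Hip-His-Leu substrate, pH 8.3.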

Test [2] addresses Pepsin A (Sus scrofa, UniProt P00791). The experiment in a line: Tested for inhibition of pepsin from porcine. An outline of the steps:
(§1)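 Run at 37 °C with hemoglobin substrate at pH 3.2 for cathepsin D, casein substrate at pH 2.0 for pepsin.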

The target of test [3] is T2, Cathepsin D (Bos taurus, UniProt P80209).
T2 sequence (P80209 whole entry): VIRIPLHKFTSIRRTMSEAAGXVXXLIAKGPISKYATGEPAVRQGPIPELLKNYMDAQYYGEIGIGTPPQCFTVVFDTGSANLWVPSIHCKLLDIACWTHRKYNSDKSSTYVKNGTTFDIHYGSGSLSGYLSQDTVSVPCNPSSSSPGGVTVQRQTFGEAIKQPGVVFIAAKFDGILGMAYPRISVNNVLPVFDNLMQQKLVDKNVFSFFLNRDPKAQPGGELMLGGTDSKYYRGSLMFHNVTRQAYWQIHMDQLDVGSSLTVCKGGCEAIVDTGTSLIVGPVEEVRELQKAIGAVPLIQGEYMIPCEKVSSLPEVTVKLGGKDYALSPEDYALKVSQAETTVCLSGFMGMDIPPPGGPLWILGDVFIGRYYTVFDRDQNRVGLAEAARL
Nature of the test: Tested for inhibition of Cathepsin D from bovine. An outline of the steps: as §1

For test [4], the target named is T3, Renin (Homo sapiens, UniProt P00797).
T3 sequence (P00797 whole entry): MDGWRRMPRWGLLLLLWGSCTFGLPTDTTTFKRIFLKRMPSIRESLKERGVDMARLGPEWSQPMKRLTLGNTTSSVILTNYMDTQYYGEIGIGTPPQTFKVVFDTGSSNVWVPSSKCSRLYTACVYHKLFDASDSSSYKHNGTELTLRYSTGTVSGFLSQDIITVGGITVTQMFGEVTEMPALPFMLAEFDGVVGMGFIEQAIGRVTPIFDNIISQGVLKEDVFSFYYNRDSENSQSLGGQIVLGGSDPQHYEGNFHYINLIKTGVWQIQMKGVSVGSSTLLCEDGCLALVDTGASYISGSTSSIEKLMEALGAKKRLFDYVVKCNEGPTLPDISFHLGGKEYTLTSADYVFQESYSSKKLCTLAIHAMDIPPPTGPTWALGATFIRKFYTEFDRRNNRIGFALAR
The experiment in a line: Tested for inhibition of human plasma renin. It is filed as cell-free. The gist of the method:
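Human plasma containing EDTA-2Na (14 mM) and neomycin sulfate (0.3%) mixed with 0.5 M phosphate buffer pH 7.0, Phe-Ala-Pro (20 mM aqueous stock) and inhibitor in DMSO; 60 min at 37 °C; angiotensin I generated quantified by radioimmunoassay.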

Test [5] addresses T3, Renin. Nature of the test: Tested for inhibition of renin from human.

Pepsin A, sequence (P00791 whole entry): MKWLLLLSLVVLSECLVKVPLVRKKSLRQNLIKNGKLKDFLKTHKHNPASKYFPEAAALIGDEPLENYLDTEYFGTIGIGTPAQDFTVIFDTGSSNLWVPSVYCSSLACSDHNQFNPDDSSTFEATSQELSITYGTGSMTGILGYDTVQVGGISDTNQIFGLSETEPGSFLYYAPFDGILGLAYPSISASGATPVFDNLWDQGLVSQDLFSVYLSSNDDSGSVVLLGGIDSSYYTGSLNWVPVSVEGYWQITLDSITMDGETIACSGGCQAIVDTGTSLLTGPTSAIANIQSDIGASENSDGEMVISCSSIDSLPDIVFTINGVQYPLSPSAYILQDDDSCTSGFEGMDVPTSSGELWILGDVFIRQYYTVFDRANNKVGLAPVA

In the case of `CC(C)CC(=O)N[C@H](C(=O)N[C@H](C(=O)N[C@@H](CC(C)C)[C@@H](O)CC(=O)N[C@@H](C)C(=O)N[C@@H](CC(C)C)[C@@H](O)CC(=O)O)C(C)C)C(C)C` [PEPSTATIN], the 50% inhibitory concentration (IC50) in test [1] is greater than 100000 nM; in test [2], 18 nM.
Consider `CC(C)OC(=O)[C@H](O)[C@H](CC1CCCCC1)NC(=O)[C@H](Cc1c[nH]cn1)NC(=O)[C@@H](CC(=O)N1CCOCC1)Cc1cccc2ccccc12`, for which the IC50 in test [1] is greater than 100000 nM; in test [3], 80000 nM; in test [2], greater than 100000 nM; in test [4], 4.7 nM; in test [5], 2.4 nM.
In the case of `CC(C)OC(=O)[C@@H](O)[C@@H](CC1CCCCC1)NC(=O)[C@H](Cc1c[nH]cn1)NC(=O)[C@@H](CC(=O)N1CCOCC1)Cc1cccc2ccccc12`, the figures for the concentration for half-maximal inhibition (IC50) in test [4] and in test [5] were 4200 nM and 2700 nM, respectively.
As for `CC(C)OC(=O)[C@H](O)[C@H](CC1CCCCC1)NC(=O)[C@@H](Cc1c[nH]cn1)NC(=O)[C@@H](CC(=O)N1CCOCC1)Cc1cccc2ccccc12`, the half-inhibitory concentration (IC50) in test [4] was determined as 2300 nM; in test [5], 2500 nM.
As for `CC(C)OC(=O)[C@H](O)[C@@H](CC1CCCCC1)NC(=O)[C@H](Cc1c[nH]cn1)NC(=O)[C@@H](CC(=O)N1CCOCC1)Cc1cccc2ccccc12`, the half-inhibitory concentration (IC50) came out at 2100 nM in test [4] and 3500 nM in test [5].
In the same order, the values of `CC(C)OC(=O)C(O)[C@@H](Cc1ccccc1)NC(=O)[C@H](Cc1cnc[nH]1)NC(=O)[C@@H](CC(=O)N1CCOCC1)Cc1cccc2ccccc12` (some centres not stated) are 270 nM and 110 nM.
The like results for `CC(C)OC(=O)[C@H](O)[C@H](CC1CCCCC1)NC(=O)[C@H](Cc1c[nH]cn1)NC(=O)[C@H](CC(=O)N1CCOCC1)Cc1cccc2ccccc12` were, in that order, 1500 nM and 4200 nM.

Source of the values: ChEMBL document CHEMBL1124974, “Orally potent human renin inhibitors derived from angiotensinogen transition state: design, synthesis, and mode of interaction” (J Med Chem, 1990).
